In test [1] the target is C-C chemokine receptor type 3 (Homo sapiens) (UniProt P51677). In words: Binding affinity to CCR3 at 20 uM.
The target of test [2] is T1, Parathyroid hormone/parathyroid hormone-related peptide receptor (Homo sapiens, UniProt Q03431).
T1 sequence (Q03431 whole entry): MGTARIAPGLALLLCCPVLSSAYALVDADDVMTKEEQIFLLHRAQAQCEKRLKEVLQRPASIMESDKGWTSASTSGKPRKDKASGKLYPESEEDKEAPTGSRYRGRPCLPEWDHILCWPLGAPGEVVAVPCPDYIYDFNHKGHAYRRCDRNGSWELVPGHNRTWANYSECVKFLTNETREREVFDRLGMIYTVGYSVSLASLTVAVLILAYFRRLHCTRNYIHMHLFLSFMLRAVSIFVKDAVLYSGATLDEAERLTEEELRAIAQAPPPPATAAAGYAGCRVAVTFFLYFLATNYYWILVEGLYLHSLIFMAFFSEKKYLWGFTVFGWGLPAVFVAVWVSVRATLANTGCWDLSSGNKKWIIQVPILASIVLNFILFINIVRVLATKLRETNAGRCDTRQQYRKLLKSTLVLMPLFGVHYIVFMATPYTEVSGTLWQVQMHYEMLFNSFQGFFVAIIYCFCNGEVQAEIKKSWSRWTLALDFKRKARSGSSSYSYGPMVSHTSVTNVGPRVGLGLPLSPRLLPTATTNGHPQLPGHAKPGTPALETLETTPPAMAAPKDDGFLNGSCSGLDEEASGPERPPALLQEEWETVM
As to the kind of experiment: Antagonist activity at PTH/PTH-related peptide receptor expressed in HKRK-B28 cells assessed as inhibition of parathyroid hormone (1 to 34)-induced cAMP production. Format: functional, cell-based. Summed up:
(§1)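 Cells lifted with EDTA after culture in DMEM with 10% FBS and refeeding 12–24 h before assay. Resuspended in HBSS/5 mM Hepes/0.1% BSA/0.5 mM IBMX, pH 7.4, and stimulated with agonist peptide with or without antagonist. cAMP read by AlphaScreen.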

In test [3] the target is D(2) dopamine receptor (Homo sapiens) (UniProt P14416). In words: Inhibition of dopamine D2 receptor at 20 uM.
Chain of D(2) dopamine receptor (Homo sapiens) (P14416 whole entry): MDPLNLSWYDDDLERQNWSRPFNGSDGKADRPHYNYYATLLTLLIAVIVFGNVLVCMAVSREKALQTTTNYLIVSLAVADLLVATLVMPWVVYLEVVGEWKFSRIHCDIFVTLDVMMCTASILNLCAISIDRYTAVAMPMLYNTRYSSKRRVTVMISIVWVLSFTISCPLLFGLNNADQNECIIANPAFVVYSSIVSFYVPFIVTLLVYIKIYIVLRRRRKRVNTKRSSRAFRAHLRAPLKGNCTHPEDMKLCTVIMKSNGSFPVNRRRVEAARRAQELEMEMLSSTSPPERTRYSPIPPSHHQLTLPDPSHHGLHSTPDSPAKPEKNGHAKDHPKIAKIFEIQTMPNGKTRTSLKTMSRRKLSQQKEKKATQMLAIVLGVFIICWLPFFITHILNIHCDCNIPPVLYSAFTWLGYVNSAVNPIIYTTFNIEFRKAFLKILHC
Test [4] addresses Muscarinic acetylcholine receptor M5 (Homo sapiens) (UniProt P08912). As to the kind of experiment: Inhibition of muscarinic M5 receptor at 20 uM.
Test [5] has as its target Histamine H1 receptor (Homo sapiens) (UniProt P35367). In words: Inhibition of histamine H1 receptor at 20 uM.
For test [6], the target named is Alpha-2A adrenergic receptor (Homo sapiens) (UniProt P08913). As to the kind of experiment: Inhibition of adrenergic alpha2A receptor at 20 uM.
Test [7] concerns the target Alpha-1D adrenergic receptor (Homo sapiens, UniProt P25100). In words: Inhibition of adrenergic Alpha-1D receptor.
In test [8] the target is T1, Parathyroid hormone/parathyroid hormone-related peptide receptor. In words: Antagonist activity at PTH/PTH-related peptide receptor expressed in HKRK-B28 cells assessed as inhibition of DPC-AJ1951-induced cAMP production. Format: functional, cell-based. A digest of the protocol:
as §1
On the technique in general: cAMP levels reflect the balance of adenylyl cyclase and phosphodiesterase activity.

Test [9] addresses C-C chemokine receptor type 4 (Homo sapiens) (UniProt P51679). As to the kind of experiment: Binding affinity to CCR4 at 20 uM.
For test [10], the target named is Parathyroid hormone/parathyroid hormone-related peptide receptor (Homo sapiens) (UniProt Q03431). As to the kind of experiment: Antagonist activity at human PTH/PTH-related peptide receptor expressed in human CL0153 cells assessed as inhibition of DPC-AJ1951-induced cAMP production. Format: functional, cell-based. A digest of the protocol: as §1
The target in test [11] is C-C chemokine receptor type 5 (Homo sapiens) (UniProt P51681). In words: Binding affinity to CCR5 at 20 uM.
Chain of C-C chemokine receptor type 5 (Homo sapiens) (P51681 whole entry, looked up): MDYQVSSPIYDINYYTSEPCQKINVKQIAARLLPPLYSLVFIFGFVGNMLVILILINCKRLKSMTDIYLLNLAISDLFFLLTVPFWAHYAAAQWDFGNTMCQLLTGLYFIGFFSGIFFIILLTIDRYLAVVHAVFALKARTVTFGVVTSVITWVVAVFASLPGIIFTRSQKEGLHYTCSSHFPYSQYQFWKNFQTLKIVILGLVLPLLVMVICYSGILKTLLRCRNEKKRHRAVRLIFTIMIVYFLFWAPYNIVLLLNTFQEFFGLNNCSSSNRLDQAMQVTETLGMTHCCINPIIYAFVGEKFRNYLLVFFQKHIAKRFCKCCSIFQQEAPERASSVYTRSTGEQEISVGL
Test [12] deals with Alpha-1B adrenergic receptor (Homo sapiens) (UniProt P35368). In words: Inhibition of adrenergic Alpha-1B receptor at 20 uM.
Test [13] deals with Parathyroid hormone/parathyroid hormone-related peptide receptor (Rattus norvegicus) (UniProt P25961). As to the kind of experiment: Antagonist activity at rat PTH/PTH-related peptide receptor expressed in rat UMR106 cells assessed as inhibition of DPC-AJ1951-induced cAMP production. It is filed as functional, cell-based. A digest of the protocol:
as §1

The target in test [14] is C-X-C chemokine receptor type 2 (Homo sapiens) (UniProt P25025). As to the kind of experiment: Inhibition of CXCR2 at 20 uM.
In test [15] the target is Parathyroid hormone/parathyroid hormone-related peptide receptor (Homo sapiens) (UniProt Q03431). In words: Antagonist activity at human PTH/PTH-related peptide receptor expressed in human SaOS2 assessed as inhibition of DPC-AJ1951-induced cAMP production. Format: functional, cell-based. The following applies: SAOS-2. A digest of the protocol: as §1
Test [16] has as its target 5-hydroxytryptamine receptor 2C (Homo sapiens) (UniProt P28335). In words: Inhibition of 5HT2C receptor at 20 uM.
The target in test [17] is 5-hydroxytryptamine receptor 2A (Homo sapiens, UniProt P28223). In words: Inhibition of 5HT2A receptor.
Chain of 5-hydroxytryptamine receptor 2A (P28223 whole entry): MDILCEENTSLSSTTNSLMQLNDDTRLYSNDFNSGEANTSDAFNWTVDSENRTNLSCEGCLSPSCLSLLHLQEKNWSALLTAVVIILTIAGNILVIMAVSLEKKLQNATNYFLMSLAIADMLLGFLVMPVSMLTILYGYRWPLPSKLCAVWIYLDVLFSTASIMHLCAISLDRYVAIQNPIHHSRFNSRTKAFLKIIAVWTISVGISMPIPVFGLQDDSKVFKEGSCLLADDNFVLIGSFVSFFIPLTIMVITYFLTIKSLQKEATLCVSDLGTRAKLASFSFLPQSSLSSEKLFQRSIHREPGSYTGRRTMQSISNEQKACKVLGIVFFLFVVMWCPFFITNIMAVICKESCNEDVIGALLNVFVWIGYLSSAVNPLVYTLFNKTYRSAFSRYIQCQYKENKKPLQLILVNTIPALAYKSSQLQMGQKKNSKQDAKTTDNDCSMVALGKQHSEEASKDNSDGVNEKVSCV
Another test has as its target Substance-K receptor (Homo sapiens, UniProt P21452). In words: Inhibition of neurokinin 2 receptor.
Test [18] has as its target T1, Parathyroid hormone/parathyroid hormone-related peptide receptor. As to the kind of experiment: Displacement of [125I]DPC-AJ1951 from PTH/PTH-related peptide receptor expressed in HKRK-B28 cells. It is filed as cell-based. A digest of the protocol: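 Whole HKRK-B28 cells plated at 30,000/well and incubated overnight at 37°C, 5% CO2. Incubated 3 h at room temperature, washed three times, bound radioactivity counted by scintillation.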
A general note: Displacement assays read how much labelled ligand stays bound in the presence of the test substance.

In test [19] the target is C-C chemokine receptor type 1 (Homo sapiens) (UniProt P32246). In words: Binding affinity to CCR1 at 20 uM.
Chain of C-C chemokine receptor type 1 (Homo sapiens) (P32246 whole entry): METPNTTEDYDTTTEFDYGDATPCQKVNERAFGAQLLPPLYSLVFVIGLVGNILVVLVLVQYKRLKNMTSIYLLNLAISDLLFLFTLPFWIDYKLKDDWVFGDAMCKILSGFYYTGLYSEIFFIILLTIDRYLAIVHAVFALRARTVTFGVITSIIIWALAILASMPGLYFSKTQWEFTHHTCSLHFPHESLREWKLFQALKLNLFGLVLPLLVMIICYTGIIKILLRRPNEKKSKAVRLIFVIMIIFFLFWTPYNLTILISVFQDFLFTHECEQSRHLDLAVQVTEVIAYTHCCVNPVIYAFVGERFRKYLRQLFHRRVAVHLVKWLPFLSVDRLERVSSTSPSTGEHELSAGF
The target in test [20] is C-C chemokine receptor type 2 (Homo sapiens) (UniProt P41597). As to the kind of experiment: Binding affinity to CCR2 at 20 uM.
In test [21] the target is C-X-C chemokine receptor type 3 (Homo sapiens) (UniProt P49682). As to the kind of experiment: Inhibition of CXCR3 at 20 uM.
Chain of C-X-C chemokine receptor type 3 (Homo sapiens) (P49682 whole entry): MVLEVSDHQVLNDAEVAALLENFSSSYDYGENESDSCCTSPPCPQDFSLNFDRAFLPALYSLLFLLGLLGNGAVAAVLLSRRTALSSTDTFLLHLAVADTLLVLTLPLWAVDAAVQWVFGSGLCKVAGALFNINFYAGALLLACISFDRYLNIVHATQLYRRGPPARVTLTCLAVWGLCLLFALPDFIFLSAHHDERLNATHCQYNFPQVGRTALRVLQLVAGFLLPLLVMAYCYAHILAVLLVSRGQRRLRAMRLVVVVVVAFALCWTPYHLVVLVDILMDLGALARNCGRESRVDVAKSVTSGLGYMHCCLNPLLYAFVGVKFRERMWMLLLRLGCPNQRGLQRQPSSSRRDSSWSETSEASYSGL
In test [22] the target is Alpha-2C adrenergic receptor (Homo sapiens, UniProt P18825). As to the kind of experiment: Inhibition of adrenergic Alpha-2C receptor.

SMILES strings stand for the structures. Active and inactive are the calls of the source. No cut-off for these calls is given here.

By IC50 is commonly meant the concentration needed to halve the response being measured.

Chain of Substance-K receptor (P21452 whole entry): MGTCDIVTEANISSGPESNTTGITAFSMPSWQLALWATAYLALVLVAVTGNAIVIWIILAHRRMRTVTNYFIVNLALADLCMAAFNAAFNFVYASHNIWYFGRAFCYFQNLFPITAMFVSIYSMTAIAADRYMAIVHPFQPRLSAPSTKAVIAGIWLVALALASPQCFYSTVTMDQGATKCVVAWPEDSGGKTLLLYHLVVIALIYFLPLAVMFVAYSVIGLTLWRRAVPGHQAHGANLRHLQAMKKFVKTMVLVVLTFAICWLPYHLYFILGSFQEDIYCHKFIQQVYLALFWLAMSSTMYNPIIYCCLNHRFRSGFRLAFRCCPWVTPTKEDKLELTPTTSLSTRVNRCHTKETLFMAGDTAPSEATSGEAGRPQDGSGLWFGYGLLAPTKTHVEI
Chain of Alpha-1D adrenergic receptor (P25100 whole entry): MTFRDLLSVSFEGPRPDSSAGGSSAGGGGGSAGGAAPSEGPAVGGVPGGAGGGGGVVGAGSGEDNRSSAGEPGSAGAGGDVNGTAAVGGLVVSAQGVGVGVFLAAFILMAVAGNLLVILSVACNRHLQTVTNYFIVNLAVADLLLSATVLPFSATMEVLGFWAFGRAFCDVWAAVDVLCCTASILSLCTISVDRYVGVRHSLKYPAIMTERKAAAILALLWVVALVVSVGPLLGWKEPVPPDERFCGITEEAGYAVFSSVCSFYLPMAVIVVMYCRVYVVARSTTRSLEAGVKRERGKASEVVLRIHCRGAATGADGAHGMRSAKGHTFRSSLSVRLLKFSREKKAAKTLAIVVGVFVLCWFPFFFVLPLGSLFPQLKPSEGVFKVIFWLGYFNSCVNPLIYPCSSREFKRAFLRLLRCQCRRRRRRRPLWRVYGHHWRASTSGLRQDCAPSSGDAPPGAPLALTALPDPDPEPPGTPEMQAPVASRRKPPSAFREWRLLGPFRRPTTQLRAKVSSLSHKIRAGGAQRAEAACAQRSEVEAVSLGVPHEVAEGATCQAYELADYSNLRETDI
Chain of Muscarinic acetylcholine receptor M5 (Homo sapiens) (P08912 whole entry): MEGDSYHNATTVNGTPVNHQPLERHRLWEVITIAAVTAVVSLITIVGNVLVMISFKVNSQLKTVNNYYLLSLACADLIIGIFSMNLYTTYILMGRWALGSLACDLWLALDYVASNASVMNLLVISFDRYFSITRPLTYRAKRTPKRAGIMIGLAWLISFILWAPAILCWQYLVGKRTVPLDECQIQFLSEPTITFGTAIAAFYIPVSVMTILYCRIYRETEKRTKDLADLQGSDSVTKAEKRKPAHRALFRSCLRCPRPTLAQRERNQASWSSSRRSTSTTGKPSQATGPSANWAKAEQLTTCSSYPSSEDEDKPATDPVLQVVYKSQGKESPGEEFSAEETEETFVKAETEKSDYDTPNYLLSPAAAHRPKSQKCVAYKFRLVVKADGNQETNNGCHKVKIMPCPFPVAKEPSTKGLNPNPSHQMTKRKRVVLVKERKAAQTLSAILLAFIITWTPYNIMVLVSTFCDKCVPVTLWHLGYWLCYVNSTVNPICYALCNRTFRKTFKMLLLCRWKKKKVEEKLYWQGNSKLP
Chain of Parathyroid hormone/parathyroid hormone-related peptide receptor (Rattus norvegicus) (P25961 whole entry): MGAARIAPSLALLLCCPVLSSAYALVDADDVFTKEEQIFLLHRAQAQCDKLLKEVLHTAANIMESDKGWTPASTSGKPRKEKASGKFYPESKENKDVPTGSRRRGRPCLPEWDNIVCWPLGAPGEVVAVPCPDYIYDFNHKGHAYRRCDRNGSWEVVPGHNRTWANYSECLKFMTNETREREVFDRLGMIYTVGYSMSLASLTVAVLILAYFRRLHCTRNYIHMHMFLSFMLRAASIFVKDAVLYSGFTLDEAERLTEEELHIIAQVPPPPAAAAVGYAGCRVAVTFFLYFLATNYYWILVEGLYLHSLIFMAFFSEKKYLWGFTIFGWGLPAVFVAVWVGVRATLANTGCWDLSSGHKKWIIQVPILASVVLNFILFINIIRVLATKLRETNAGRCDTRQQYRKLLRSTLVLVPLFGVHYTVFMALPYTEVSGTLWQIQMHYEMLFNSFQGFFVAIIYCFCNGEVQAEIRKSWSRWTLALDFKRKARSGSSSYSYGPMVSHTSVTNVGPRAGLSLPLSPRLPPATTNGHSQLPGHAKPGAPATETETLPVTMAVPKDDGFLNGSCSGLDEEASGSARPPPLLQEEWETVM
Chain of Histamine H1 receptor (Homo sapiens) (P35367 whole entry): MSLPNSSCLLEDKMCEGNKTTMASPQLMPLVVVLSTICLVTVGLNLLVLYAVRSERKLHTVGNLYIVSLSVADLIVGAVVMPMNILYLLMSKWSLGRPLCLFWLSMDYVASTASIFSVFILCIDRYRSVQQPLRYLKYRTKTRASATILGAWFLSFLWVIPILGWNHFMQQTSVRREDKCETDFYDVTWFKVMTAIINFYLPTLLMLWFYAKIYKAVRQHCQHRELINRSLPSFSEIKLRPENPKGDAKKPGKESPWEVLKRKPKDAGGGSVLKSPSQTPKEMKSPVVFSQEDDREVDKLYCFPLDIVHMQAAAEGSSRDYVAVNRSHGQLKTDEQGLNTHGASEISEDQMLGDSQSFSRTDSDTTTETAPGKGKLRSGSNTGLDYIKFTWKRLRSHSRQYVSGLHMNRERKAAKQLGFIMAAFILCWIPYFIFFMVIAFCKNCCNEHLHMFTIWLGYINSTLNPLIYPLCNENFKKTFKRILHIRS
Chain of C-C chemokine receptor type 3 (Homo sapiens) (P51677 whole entry): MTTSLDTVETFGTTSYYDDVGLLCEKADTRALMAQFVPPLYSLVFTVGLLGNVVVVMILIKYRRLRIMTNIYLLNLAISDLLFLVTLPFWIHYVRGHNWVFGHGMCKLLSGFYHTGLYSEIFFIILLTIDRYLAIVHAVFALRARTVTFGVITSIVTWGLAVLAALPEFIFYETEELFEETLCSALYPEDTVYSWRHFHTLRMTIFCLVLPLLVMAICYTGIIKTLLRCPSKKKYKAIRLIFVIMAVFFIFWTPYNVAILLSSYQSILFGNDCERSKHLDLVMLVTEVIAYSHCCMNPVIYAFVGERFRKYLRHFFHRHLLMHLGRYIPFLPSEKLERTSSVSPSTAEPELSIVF

In the case of `CC[C@@H]1O[C@](/C=C/C2CC2)(C(F)(F)F)c2c(ccc(F)c2F)NC1=O`, the outcome in test [1], in test [3], in test [4], in [5], in [6] and in [9] was inactive. In addition, the outcome in test [11], in test [12], in [14], in [16], in test [19] and in [20] was inactive. Further, the result in test [21] was inactive. In addition, the IC50 in test [2] amounted to 68 µM; in [7], 13.8 µM; in [8], 5.78 µM; in [17], 15 µM; on Substance-K receptor, 28 µM; in test [18] it was 0.99 µM. In addition, the IC50 in [22] amounted to 10.4 µM. Also, the outcome in test [10], in [13] and in [15] was Active.

The values above are taken from ChEMBL document CHEMBL1156459, “Discovery of a small molecule antagonist of the parathyroid hormone receptor by using an N-terminal parathyroid hormone peptide probe” (Proc Natl Acad Sci U S A, 2007).
